SIAE primary = inhibitors of human sialic acid acetylesterase SIAE; SIAE FP-Rh probe binding, fluorescence polarization; inhibition, % at 9.66 µM; actives 0.69% (n = 370,000);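 active means inhibition above a cutoff: mean of compounds within the control limits plus 3 SD of those, cut at about 17% in these data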
GSTO1 counter = GSTO1 inhibition, counter-screen for RBBP9 inhibitors. P78417. recombinant GSTO1, activity-based probe fluorescence polarization. inhibition, % at 5.96 µM. actives 1.1% (n = 300,000). AID 1974;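 active means inhibition above the campaign mean inhibition plus 3 SD, cut at about 35% in these data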
PRMT1 inh = PRMT1 (human) inhibition, primary screen | Q99873 | inhibition, % at 2.79 µM | recombinant PRMT1, activity-based probe fluorescence polarization | AID 652257 | actives 1.3% (n = 370,000);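 active means inhibition above about 21% made by adding two undisclosed values, limit read from the data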
Target sequence (Q99873 whole entry, looked up): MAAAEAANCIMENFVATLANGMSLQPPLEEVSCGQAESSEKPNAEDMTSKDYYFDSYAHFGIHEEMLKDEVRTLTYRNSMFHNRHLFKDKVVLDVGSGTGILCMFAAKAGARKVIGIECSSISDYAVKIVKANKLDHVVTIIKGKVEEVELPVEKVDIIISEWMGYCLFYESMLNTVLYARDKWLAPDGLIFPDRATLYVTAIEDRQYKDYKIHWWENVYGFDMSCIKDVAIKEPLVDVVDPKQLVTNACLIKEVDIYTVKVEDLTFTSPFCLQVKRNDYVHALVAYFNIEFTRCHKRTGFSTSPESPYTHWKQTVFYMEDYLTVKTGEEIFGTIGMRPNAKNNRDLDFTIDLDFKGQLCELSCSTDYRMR
RBBP9 inh = blocks human serine hydrolase RBBP9 | O75884 | inhibition, % at 7.94 µM | actives 0.2% (n = 220,000) | recombinant RBBP9, FP-Rh probe fluorescence polarization;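 active means inhibition above the campaign mean of all tested compounds plus 3 SD, cut at about 14% in these data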
Target sequence (O75884 whole entry, looked up): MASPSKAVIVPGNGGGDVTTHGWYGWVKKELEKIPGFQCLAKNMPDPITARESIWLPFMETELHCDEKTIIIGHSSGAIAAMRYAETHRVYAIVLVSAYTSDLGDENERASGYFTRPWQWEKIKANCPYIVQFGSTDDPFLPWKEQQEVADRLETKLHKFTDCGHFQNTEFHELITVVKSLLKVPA
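Measured by: FP readout at 525/598 nm; material: recombinant human RBBP9; also added: Serine-hydrolase probe FP-Rh, 375 nM pre-mixing; medium: Tris buffer pH 8.0, NaCl, Pluronic; replication: one well per compound; doses: one concentration, 7.94 µM nominal, 0.794% DMSO; timing: preincubation 30 min plus labeling 45 min at 25 °C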
PAD4 inh = PAD4 (human) enzyme inhibition | AID 485272 | Q9UM07 | inhibition, % at 6.36 µM | actives 0.41% (n = 330,000) | recombinant PAD4, RCA probe fluorescence polarization;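 active means percent inhibition above a cutoff equal to the mean of all tested compounds plus 3 SD, cut at about 15% in these data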
PAD4 confirm = confirmation of human PAD4 inhibitors; shares compounds with PAD4 inh; recombinant PAD4, RCA probe fluorescence polarization; AID 488796; inhibition, % at 6.36 µM; actives 28% (n = 1,200);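 active means mean inhibition across replicates above the hit cutoff set by the earlier primary screen, cut at about 15% in these data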;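 further: inhibitors block active-site labeling by the probe so polarization falls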
Numbers stand for hits; – = inactive; · = no result shown; ! = repeats disagree. A selection: hits, their analogues and other compounds. The true share with any hit is near 2.7%.

SMILES	SIAE primary	GSTO1 counter	PRMT1 inh	RBBP9 inh	PAD4 inh	PAD4 confirm
O=C(CC(Nc1ccc(F)cc1)C(=O)O)c1ccccc1 (centres undefined)	–	–	–	–	–	·
O=c1cc(-c2ccc(Br)cc2)[nH][nH]1	–	–	–	–	56	–
OC(COCc1ccccc1)CN1CCc2ccccc2C1 (centres undefined)	–	–	–	–	–	·
Cc1ccc(NC2=CC(=O)C(=O)c3ccccc32)c(C)c1	–	·	–	·	–	·
COc1cc(Cl)c(NC2=CC(=O)C(=O)c3ccccc32)c(OC)c1	–	·	–	·	41	52
COC(=O)c1sccc1NC(=O)c1ccc(OC)cc1OC	–	–	–	–	25	–
COc1ccc(C)cc1Nc1n[n+](C)c(-c2c3ccccc3cc3ccccc23)s1	–	–	–	·	51	–
CCC(=O)Nc1ccc(SC#N)cc1C	–	–	–	–	40	42
O=S(c1ccc2ccccc2c1)c1cnns1 (centres undefined)	–	–	–	–	19	19
Fc1ccccc1-c1cc2ccccc2cn1	–	·	–	·	15	–
COc1ccc(CCNC(=O)COc2nsnc2N2CCOCC2)cc1OC	–	–	–	–	44	–
CCn1c(NCc2ccc(OC)cc2)nc2ccccc21	–	–	–	·	–	·
C=CCOc1ccc(C2OC34CCCCC3C(C#N)(C#N)C2(C#N)C(=N)O4)cc1 (centres undefined)	·	–	·	–	15	–
CCn1c(CSc2nc3ccccc3[nH]2)nc2cc(C(=O)O)ccc21	–	–	–	–	32	34
Cc1cc2cc(CN3C(=O)c4ccccc4C3=O)ccc2n1C	–	–	–	–	16	–
COC(=O)/C=C1\C(=O)N(c2nc3ccc(OC)cc3s2)C(=S)N1c1ccc(F)cc1	·	–	·	–	–	·
CC(C)(C)OC(=O)NCC1CCN(S(=O)(=O)Cc2ccccc2)CC1	–	–	–	·	–	·
CCOC(=O)C1=C(NC(=S)NC(=O)c2ccccc2)c2ccccc2CC1(C)CC (centres undefined)	–	–	–	–	–	·
CC(C)NS(=O)(=O)c1ccc(CCC(=O)NCc2ccc3c(c2)OCO3)cc1	–	–	–	–	–	·
Cc1cc2cc(CNC(=O)COc3ccccc3)ccc2n1C	–	–	–	–	33	–
C/C(=N\Nc1nc2ccccc2[nH]1)c1ccc2c(c1)OCO2	–	–	–	–	–	·
CCOc1nc(Nc2ccc(F)cc2)nc(N2CCN(c3ccc(OC)cc3)CC2)n1	–	–	–	–	–	·
COc1cc(/C=C2\N=C3CCCCCN3C2=O)ccc1O	–	–	–	–	–	·
CC(=O)Nc1c2c3c(cccc3n(C)c1=O)C(=O)c1ccccc1-2	–	–	–	–	65	31
NC(=O)c1snnc1-c1ccccc1	–	–	–	–	–	·
SMILES	SIAE primary	GSTO1 counter	PRMT1 inh	RBBP9 inh	PAD4 inh	PAD4 confirm
O=C(CCc1ccccc1)NNC(=O)c1ccccc1Cl	–	–	–	·	–	·
COc1cc(C)ccc1OCc1cc(C(=O)N(C)CCCN2CCOCC2)no1	–	–	–	·	–	·
CC(C)N1CCSC1=S	–	·	–	·	·	·
Cc1ccc(S(=O)(=O)CCCS(=O)(=O)c2ccc(C)cc2)cc1	–	–	–	–	–	·
CCCS(=O)(=O)c1cn2cccc(N)c2c1S(=O)(=O)CCC	–	–	33	–	18	–
c1ccc2c(c1)Cn1nnnc1-2	·	–	·	–	33	–
CC(=NNC(=O)c1cc(C)nc2ccccc12)c1ccc(N2CCOCC2)cc1	–	·	–	·	–	·
CCCCc1cc(=O)oc2cc(O)ccc12	–	–	–	–	24	–
Oc1ccc2ccccc2c1C=NCc1ccccc1	–	–	–	–	19	–
Cc1onc(-c2ccccc2Cl)c1C(=O)NCc1ccc2c(c1)cc(C)n2C	–	–	–	·	38	–
COc1cccc(-n2sc3c(c2=S)-c2cc(OC)ccc2NC3(C)C)c1	–	–	–	–	–	·
O=S1OC(c2ccccc2)c2cc(Cl)ccc21 (centres undefined)	–	–	–	·	40	35
COCC(=O)N(CCc1ccc(OC)c(OC)c1)Cc1nc2ccccc2c(=O)[nH]1	–	–	–	–	22	–
Cc1c([N+](=O)[O-])cnc(Sc2ccccc2)c1[N+](=O)[O-]	–	–	–	·	26	–
CC(C)(C)c1ccc(C(=O)NCCOc2ccccc2)cc1	–	–	–	·	18	–
CCn1nnnc1SCC(=O)N(C)C1CCS(=O)(=O)C1 (centres undefined)	–	·	–	·	16	–
Cc1cccc(NC(=O)c2ccc(C(=O)Nc3cccc(C)c3)nc2)c1	–	–	–	–	–	·
Cc1ccc(CNC(=O)C2CCN(S(=O)(=O)c3c(C)noc3/C=C/c3ccco3)CC2)cc1	–	–	–	–	–	·
NC(=O)c1ccccc1N=Cc1cccnc1	–	–	–	·	–	·
N#Cc1cccc(S(=O)(=O)NCC(=O)NCCCc2ccccc2)c1	–	–	–	·	–	·
O=C(OCc1cc(=O)n2c(n1)sc1ccccc12)c1ccc(O)cc1	–	–	–	–	–	·
Cc1ccc(/C=N/N=C2/NC(=O)C(CC(=O)Nc3ccc(Cl)cc3)S2)o1 (centres undefined)	–	–	–	–	–	·
O=C(Nc1ccc(S(=O)(=O)Nc2ncccn2)cc1)c1ccc2ncsc2c1	–	–	24	–	18	–
COc1cc(NC(=O)c2cc(C(C)C)on2)cc(OC)c1OC	–	–	–	–	–	·
CC(C)C(C(=O)NC1CCCC1)N(CC1CCCO1)C(=O)CNS(=O)(=O)c1ccccc1 (centres undefined)	–	–	–	·	26	–
SMILES	SIAE primary	GSTO1 counter	PRMT1 inh	RBBP9 inh	PAD4 inh	PAD4 confirm
COC(=O)c1ccccc1-c1ccc(C(c2c(C)[nH][nH]c2=O)c2c(C)[nH][nH]c2=O)o1	–	65	–	–	54	–
Cc1cc(C)n2cnnc2n1	–	–	–	–	–	·
Cc1nnc(SCC(=O)c2ccc(Cl)cc2)n(N)c1=O	–	–	37	18	26	–
O=C(CNc1ccc(F)cc1)N/N=C/c1c(O)ccc2ccccc12	–	–	–	·	–	·
COc1ccccc1/C=N/n1nnnc1N	–	·	–	·	·	·
O=C(O)CCN1C(=O)C2C3CC(C2C1=O)C1C(c2ccccc2)c2sc(=O)[nH]c2SC31 (centres undefined)	–	–	–	–	17	–
CC(=O)c1ccc(Sc2nnnn2-c2ccccc2)c([N+](=O)[O-])c1	–	–	–	–	17	–
Cc1[nH][nH]c(=O)c1C(c1ccc(-c2ccc(Cl)c(C(=O)O)c2)o1)c1c(C)[nH][nH]c1=O	–	·	–	–	·	·
Cc1cccc2c1N(C(=O)c1ccco1)C(C)(C)c1ssc(=S)c1-2	–	–	–	–	15	–

Source: PubChem BioAssay
